Calls of active or inactive are those of the source. No cut-off for these calls is given here.

For assay [1], the system named is MCF7. In words: Antiproliferative activity against human MCF7 cells after 48 hrs by MTT assay. The format is functional, cell-based. The note with it: MCF7, 48 h. In a few lines: (§1)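 Cells grown in DMEM with 10% FBS at 37 °C, 5% CO2; seeded at 6 × 10^3 cells/well, allowed to attach 12 h, then exposed to compound at final 50, 25, 10, 1 and 0.1 µM for 48 h. MTT (5 mg/mL) added for 4 h, formazan dissolved in DMSO, absorbance read at 490 nm; IC50 taken from the resulting curve.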
For orientation: Tetrazolium dyes change colour on reduction, which living cells bring about.

For assay [2], the system named is HepG2. In words: Antiproliferative activity against human HepG2 cells after 48 hrs by MTT assay. The format is functional, cell-based. The note with it: HepG2, 48 h. In outline:
as §1

Assay [3] concerns the target Baculoviral IAP repeat-containing protein 5 (Homo sapiens) (UniProt O15392). In words: Binding affinity to survivin (unknown origin) up to 1.8 uM after 20 mins by spectrofluorimetric titration method.
Assay [4] can be described thus: Antiproliferative activity against human QGY7701 cells after 48 hrs by MTT assay. The format is cell-based. Particulars: QGY7701, 48 h. In outline: as §1
For assay [5], the species on record is Homo sapiens. In words: Inhibition of recombinant human topoisomerase-2-mediated decatenation at 10 uM using kinetoplast DNA as substrate after 30 mins agarose gel electrophoresis method relative to control. In a few lines:
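Human Topo II decatenation run by a contract laboratory. Compound or 50% DMSO combined with reaction mix and diluted enzyme, incubated 35 ± 2 °C for 30 min, then stop buffer added. Products separated on 1% agarose, stained 10 min with 2.3 µg/ml ethidium bromide, destained 20 min, bands quantified densitometrically. Doxorubicin at 1 and 10 µM as positive controls, no-compound negative control; run in duplicate.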

Baculoviral IAP repeat-containing protein 5 (Homo sapiens), sequence (O15392 whole entry): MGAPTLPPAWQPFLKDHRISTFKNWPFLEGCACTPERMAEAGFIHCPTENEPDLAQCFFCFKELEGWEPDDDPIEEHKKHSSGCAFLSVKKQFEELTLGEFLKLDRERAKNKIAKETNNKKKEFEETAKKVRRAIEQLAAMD

The IC50 is the midpoint of a concentration-inhibition curve. A lower IC50 goes with greater potency in that assay. Take `Cc1cccc2c(=O)c3c(Cl)ccc(C(=O)NCCN(C)C)c3[nH]c12`: the IC50 in assay [1] and in assay [2] was over 50 µM each time.

With `COc1cccc2c(=O)c3c(NCc4ccccc4)ccc(C(=O)NCCN(C)C)c3[nH]c12`, the results for the IC50 in assay [1] and in assay [2] were 13.7 µM and 5.5 µM, respectively.

In the case of `COc1cccc2c(=O)c3c(Cl)ccc(C(=O)NCCN(C)C)c3[nH]c12`, the IC50 in assay [1] is 18.5 µM; in assay [2], 24.7 µM.

As for `COCCNC(=O)c1ccc(NCc2cc(OC)c(OC)c(OC)c2)c2c(=O)c3cccc(C)c3[nH]c12`, the IC50 in assay [1] and in assay [2] was over 50 µM in each case.

`CCc1ccc(CNc2ccc(C(=O)NCCCN(C)C)c3[nH]c4c([N+](=O)[O-])cccc4c(=O)c23)cc1`: the figures for the IC50 in assay [1] and in assay [2] were 4.69 µM and 5.78 µM, respectively.

In the case of `COc1ccc(CNc2ccc(C(=O)NCCN(C)C)c3[nH]c4c([N+](=O)[O-])cccc4c(=O)c23)cc1`, the IC50 came to 1.05 µM in assay [1] and 4.5 µM in assay [2].

Consider `CN(C)CCNC(=O)c1ccc(Cl)c2c(=O)c3cccc([N+](=O)[O-])c3[nH]c12`, for which the IC50 in assay [1] came out at 2.28 µM; in assay [2] it was 14.5 µM.

On to `COc1ccc(CNc2ccc(C(=O)NCCCN(C)C)c3[nH]c4c(C)cccc4c(=O)c23)cc1`, for which the IC50 is 4.12 µM in assay [1] and 5.94 µM in assay [2].

Turning to `Cc1cccc2c(=O)c3c(NN)ccc(C(=O)NCCN(C)C)c3[nH]c12`, the values for the IC50 in assay [1] and in assay [2] were 13 µM and 8.85 µM, respectively.

Consider `Cc1cccc2c(=O)c3c(NCc4ccccc4)ccc(C(=O)NCCN(C)C)c3[nH]c12`, for which the IC50 is 5.48 µM in assay [1] and 7.99 µM in assay [2].

Take `COc1cc(CNc2ccc(C(=O)NCCN(C)C)c3[nH]c4c([N+](=O)[O-])cccc4c(=O)c23)cc(OC)c1OC`: the IC50 amounted to 5.73 µM in assay [1] and 7 µM in assay [2].

Turning to `COCCNC(=O)c1ccc(NCc2ccc(OC)cc2)c2c(=O)c3cccc(C)c3[nH]c12`, the IC50 in assay [1] and in assay [2] was over 50 µM in each case.

As for `CN(C)CCCNC(=O)c1ccc(N(C)C)c2c(=O)c3cccc([N+](=O)[O-])c3[nH]c12`, the IC50 in assay [1] turned out to be 9.29 µM; in assay [2], 36.8 µM.

Consider `COc1cccc(CNc2ccc(C(=O)NCCN(C)C)c3[nH]c4c([N+](=O)[O-])cccc4c(=O)c23)c1`, for which the results for the IC50 in assay [1] and in assay [2] were 5.09 µM and 8.61 µM, respectively.

`COc1cc(CNc2ccc(C(=O)NCCN(C)C)c3[nH]c4c(OC)cccc4c(=O)c23)cc(OC)c1OC`: the IC50 in assay [1] and in assay [2] was over 50 µM throughout.

On to `COCCNC(=O)c1ccc(NCc2ccccc2)c2c(=O)c3cccc(C)c3[nH]c12`, for which the IC50 in assay [1] was over 50 µM; in assay [2], 17.2 µM.

On to `COCCN1C(C)=[N+](Cc2cnccn2)C2Cc3ccccc3CC21` (stereo not given), for which the figures for the IC50 in assay [1] and in assay [2] were 4.13 µM and 15.3 µM, respectively. In assay [3], the outcome was inactive.

As to `COCCNC(=O)c1ccc(NCc2ccc(C(F)(F)F)cc2)c2c(=O)c3cccc(C)c3[nH]c12`, the IC50 in assay [1] and in assay [2] was over 50 µM in each case.

Regarding `CN(C)CCNC(=O)c1ccc(N(C)C)c2c(=O)c3cccc([N+](=O)[O-])c3[nH]c12`, the IC50 in assay [1] was 3.54 µM; in assay [2], 28.6 µM.

As to `COc1ccc(CNc2ccc(C(=O)NCCN(C)C)c3[nH]c4c(OC)cccc4c(=O)c23)cc1`, the IC50 in assay [1] was 6.13 µM; in assay [2], 5.15 µM.

In the case of `COc1ccc(CNc2ccc(C(=O)NCCN(C)C)c3[nH]c4c(Cl)cc(Cl)cc4c(=O)c23)cc1`, the IC50 in assay [1] and in assay [2] was 17.5 µM throughout.

For the compound `COc1cc(CNc2ccc(C(=O)NCCN(C)C)c3[nH]c4c(C)cccc4c(=O)c23)cc(OC)c1OC`, the IC50 in assay [1] was determined as 5.06 µM; in assay [2], 4.96 µM.

Consider `CN(C)CCNC(=O)c1ccc(NCc2ccccc2)c2c(=O)c3cccc([N+](=O)[O-])c3[nH]c12`, for which the IC50 in assay [1] was determined as 5.61 µM; in assay [2] it was 9.59 µM.

For `COc1ccc(CNc2ccc(C(=O)NCCCN(C)C)c3[nH]c4c(OC)cccc4c(=O)c23)cc1`, the IC50 worked out at 9.97 µM in assay [1] and 10.8 µM in assay [2].

As to `COc1ccc(CNc2ccc(C(=O)NCCCN(C)C)c3[nH]c4c(N)cccc4c(=O)c23)cc1`, the IC50 in assay [1] came to 13.4 µM; in assay [2], 5.68 µM.

For `COc1cccc(CNc2ccc(C(=O)NCCN(C)C)c3[nH]c4c(C)cccc4c(=O)c23)c1`, the values for the IC50 in assay [4], in assay [1] and in assay [2] were 3.12 µM, 3.65 µM and 2.82 µM, respectively.

In the case of `CN(C)CCCNC(=O)c1ccc(NCc2ccccc2)c2c(=O)c3cccc([N+](=O)[O-])c3[nH]c12`, the IC50 in assay [4] turned out to be 3.97 µM; in assay [1] it was 2.92 µM; in assay [2], 2.43 µM.

A word on the inhibition: it is the change of the read-out against control, counted positive when it falls. With `COc1cccc2c1C(=O)c1c(O)c3c(c(O)c1C2=O)C[C@@](O)(C(=O)CO)C[C@@H]3O[C@H]1C[C@H](N)[C@H](O)[C@H](C)O1`, in assay [5], the inhibition stood at 74.4%.

For the compound `COc1cccc2c(=O)c3c(NN)ccc(C(=O)NCCCN(C)C)c3[nH]c12`, the IC50 in assay [1] was 14.8 µM; in assay [2], 12.3 µM.

On to `COc1ccc(CNc2ccc(C(=O)NCCN(C)C)c3[nH]c4c(C)cccc4c(=O)c23)cc1`, for which the IC50 in assay [4] was determined as 6.91 µM; in assay [1], 6.84 µM; in assay [2], 2.11 µM.

As for `COCCNC(=O)c1ccc(NCc2cccc(OC)c2)c2c(=O)c3cccc(C)c3[nH]c12`, the IC50 in assay [1] and in assay [2] was over 50 µM in each case.

Source of the values: ChEMBL document CHEMBL4007449, “Novel multi-substituted benzyl acridone derivatives as survivin inhibitors for hepatocellular carcinoma treatment” (Eur J Med Chem, 2017).
